High-throughput results from PubChem BioAssay.
Only some compounds are listed: those with a hit (about 3.3% of all), similar ones and a draw of the others.
5HT1E antag: antagonists of human 5-HT1E serotonin receptor | P28566 | CHO 5-HT1E Ga15 NFAT-bla reporter, FRET, antagonist | inhibition, % at 6 µM | 65,000 compounds, 0.99% hits;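 active means inhibition above a set limit, the mean inhibition across every tested compound plus 3 SD, cut at about 29% in these data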;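 further: signal is the 460 over 535 nm emission ratio of beta-lactamase substrate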
5HT1a antag: antagonists of human 5-HT1a serotonin receptor; AID 612; CHO 5-HT1a Ga15 NFAT-bla reporter, antagonist mode; 62,000 compounds, 0.68% hits; P08908; inhibition, % at 10 µM;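 active means inhibition above the mean of all tested compounds plus 3 SD, cut at about 43% in these data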;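 further: receptor stimulated by 5-CT agonist at 100 nM near EC80; beta-lactamase reporter measured by ratiometric fluorescence of a cleavable substrate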
Target sequence (P08908 whole entry, looked up): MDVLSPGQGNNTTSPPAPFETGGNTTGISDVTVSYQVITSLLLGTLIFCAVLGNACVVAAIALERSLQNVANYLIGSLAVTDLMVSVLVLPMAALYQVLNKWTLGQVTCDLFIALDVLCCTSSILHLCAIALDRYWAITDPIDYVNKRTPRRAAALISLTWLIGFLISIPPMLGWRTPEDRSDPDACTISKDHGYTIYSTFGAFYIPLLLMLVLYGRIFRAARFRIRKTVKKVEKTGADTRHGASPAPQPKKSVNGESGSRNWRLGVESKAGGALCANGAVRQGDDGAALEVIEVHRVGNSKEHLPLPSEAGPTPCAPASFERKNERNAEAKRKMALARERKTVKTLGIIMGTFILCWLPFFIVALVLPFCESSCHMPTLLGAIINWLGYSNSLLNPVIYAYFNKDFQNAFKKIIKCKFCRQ
Jurkat tox 60K: cytotoxic compounds reducing Jurkat cell viability; inhibition, % at 4 µM; 56,000 compounds, 1.2% hits; AID 463; Jurkat E6.1 viability, ATP luminescence, 48 h;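 active means inhibition above the mean inhibition of all tested compounds plus 3 SD, cut at about 28% in these data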
HTR1E agonist: 5-HT1E (human) receptor agonism; P28566; 65,000 compounds, 0.69% hits; CHO 5-HT1E Ga15 NFAT-bla reporter, FRET; 0% DMSO wells, 100% control agonist wells; activation, % at 6 µM;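 active means activation above a set limit, the screen-wide mean activation plus 3 SD, cut at about 8.5% in these data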
HEK293 NFkB inh: lowers PMA/ionomycin-induced NF-kB signal in HEK293 cells; HEK-293 NF-kB luciferase reporter, luminescence; inhibition, % at 3 µM; 62,000 compounds, 0.21% hits; AID 465;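 active means inhibition above the mean of all tested compounds plus 3 SD, cut at about 40% in these data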
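Timing: 1 h pretreatment, 16 h stimulation, 37 °C; system: HEK-293 cells with stable firefly luciferase reporter driven by four HIV NF-kB elements; doses: 3 µM once, 0.30% DMSO; measured by: luciferase luminescence; control set: DMSO and 10 µM reference inhibitor; repeats: single test; reagent: PMA plus ionomycin mix as NF-kB-activating stimulus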
HTR1A agonist: agonists of human 5-HT1a serotonin receptor; activation, % at 10 µM; CHO 5-HT1a Ga15 NFAT-bla reporter, FRET ratio; 0% basal, 100% maximal reference agonist; 65,000 compounds, 0.56% hits; P08908;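 active means activation above the screen-wide mean activation plus 3 SD, cut at about 19% in these data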
Hits are given with their value.

Screening CCOC(=O)C1=C(C)N=C2SC(CC)C(=O)N2C1c1ccc(OC(C)=O)c(OCC)c1 (configuration not stated) returned 5HT1E antag inactive, 5HT1a antag inactive, HTR1E agonist inactive, HEK293 NFkB inh inactive and HTR1A agonist inactive.
Screening Cn1c(SCc2nc3ccccc3c(=O)[nH]2)nnc1-c1ccco1 returned 5HT1E antag inactive, 5HT1a antag inactive, Jurkat tox 60K inactive, HTR1E agonist inactive, HEK293 NFkB inh inactive and HTR1A agonist inactive.
COc1ccccc1-c1cc(C(=O)Nc2ccccc2SC)no1 was read as 5HT1E antag inactive, 5HT1a antag inactive, Jurkat tox 60K inactive, HTR1E agonist inactive, HEK293 NFkB inh inactive and HTR1A agonist inactive.
`CCOC(=O)N1CCC(n2c(SCC(=O)NCCC3=CCCCC3)nc3ccccc3c2=O)CC1` gave 5HT1E antag inactive, 5HT1a antag 60, HTR1E agonist inactive, HEK293 NFkB inh inactive and HTR1A agonist inactive.
COc1cccc2sc(Nc3nc(-c4ccccn4)cs3)nc12 was read as 5HT1E antag 69, 5HT1a antag 66, Jurkat tox 60K 92, HTR1E agonist inactive, HEK293 NFkB inh inactive and HTR1A agonist inactive.
CC(C)Oc1ccc(C(=O)Nc2ccc(N3CCCC3)cc2)cc1 was read as 5HT1E antag inactive, 5HT1a antag inactive, Jurkat tox 60K inactive, HTR1E agonist inactive, HEK293 NFkB inh inactive and HTR1A agonist 50.
CN(C)Cc1cc(C(C)(C)c2cc(CN(C)C)c(O)c(CN(C)C)c2)cc(CN(C)C)c1O was read as 5HT1E antag inactive, 5HT1a antag inactive, Jurkat tox 60K inactive, HTR1E agonist inactive, HEK293 NFkB inh inactive and HTR1A agonist 75.
`O=c1c(-c2ccccc2)[n+]([O-])c2ccccc2n1O` gave 5HT1E antag inactive, 5HT1a antag inactive, Jurkat tox 60K inactive, HTR1E agonist inactive, HEK293 NFkB inh inactive and HTR1A agonist inactive.
For O=c1[nH]nc(Sc2ncnc3sccc23)n1CCc1ccccc1 the results were 5HT1E antag inactive, 5HT1a antag inactive, Jurkat tox 60K inactive, HTR1E agonist inactive, HEK293 NFkB inh inactive and HTR1A agonist 22.
Screening COc1ccc(N2CCN(C(c3cccc(OC)c3OC)c3nnnn3C3CCCC3)CC2)cc1 (configuration not stated) returned 5HT1E antag inactive, 5HT1a antag 44, Jurkat tox 60K inactive, HTR1E agonist inactive, HEK293 NFkB inh inactive and HTR1A agonist inactive.
c1ccc(N2CCN(Cc3ccsc3)CC2)nc1 was read as 5HT1E antag inactive, 5HT1a antag inactive, Jurkat tox 60K inactive, HTR1E agonist inactive, HEK293 NFkB inh inactive and HTR1A agonist inactive.
`COc1ccccc1N1CCN(S(=O)(=O)c2cnc[nH]2)CC1` gave 5HT1E antag inactive, 5HT1a antag inactive, Jurkat tox 60K inactive, HTR1E agonist inactive, HEK293 NFkB inh inactive and HTR1A agonist inactive.
Screening COc1ccc(OC)c(NC(=O)CSc2nc(C)cs2)c1 returned 5HT1E antag inactive, 5HT1a antag inactive, Jurkat tox 60K inactive, HTR1E agonist inactive, HEK293 NFkB inh inactive and HTR1A agonist inactive.
Screening Cc1ccc(-n2c(SCc3cn4ccsc4n3)nc3ccccc3c2=O)cc1 returned 5HT1E antag 43.5, 5HT1a antag inactive, Jurkat tox 60K inactive, HTR1E agonist inactive, HEK293 NFkB inh inactive and HTR1A agonist inactive.
For COc1ccc2cc(C(=O)NCc3ccco3)c(=O)oc2c1 the results were 5HT1E antag inactive, 5HT1a antag inactive, Jurkat tox 60K inactive, HTR1E agonist inactive, HEK293 NFkB inh inactive and HTR1A agonist inactive.
Cc1cc(C)nc(SCC(=O)Nc2ccc(N3CCOCC3)c(Cl)c2)n1 was read as 5HT1E antag inactive, 5HT1a antag inactive, Jurkat tox 60K 58, HTR1E agonist inactive, HEK293 NFkB inh inactive and HTR1A agonist inactive.
CSc1ccc(Cl)c(C(=O)NCc2ccco2)c1 was read as 5HT1E antag 31.9, 5HT1a antag inactive, Jurkat tox 60K inactive, HTR1E agonist inactive, HEK293 NFkB inh inactive and HTR1A agonist inactive.
Screening O=C(Oc1ccccc1)c1ccc(-n2cnnn2)cc1 returned 5HT1E antag inactive, 5HT1a antag inactive, Jurkat tox 60K inactive, HTR1E agonist inactive, HEK293 NFkB inh inactive and HTR1A agonist inactive.
For Nc1nonc1/C(=N/O)N1CCN(CCO)CC1 the results were 5HT1E antag inactive, 5HT1a antag inactive, Jurkat tox 60K inactive, HTR1E agonist inactive, HEK293 NFkB inh inactive and HTR1A agonist inactive.
CCNc1nc(NCC)n2c(SCc3nc4ccccc4c(=O)[nH]3)nnc2n1 was read as 5HT1E antag 53, 5HT1a antag inactive, Jurkat tox 60K inactive, HTR1E agonist inactive, HEK293 NFkB inh inactive and HTR1A agonist inactive.
Screening CCCCCCn1c2c(c(=N)c3c1CCC3)CCC2 returned 5HT1E antag inactive, 5HT1a antag inactive, Jurkat tox 60K 91, HTR1E agonist inactive, HEK293 NFkB inh inactive and HTR1A agonist inactive.
Screening CCOCCCNC(=O)CN1CCN(Cc2ccccc2C)C1=O returned 5HT1E antag inactive, 5HT1a antag inactive, Jurkat tox 60K inactive, HTR1E agonist inactive, HEK293 NFkB inh inactive and HTR1A agonist inactive.
`CCOc1ccccc1CN(CCc1ccc2c(c1)OCO2)Cc1ccccn1` gave 5HT1E antag inactive, 5HT1a antag 48.4, Jurkat tox 60K inactive, HTR1E agonist inactive, HEK293 NFkB inh inactive and HTR1A agonist inactive.
COc1ccc(C(=O)NCCn2ccc3ccccc32)c(OC)c1 was read as 5HT1E antag inactive, 5HT1a antag inactive, Jurkat tox 60K inactive, HTR1E agonist inactive, HEK293 NFkB inh inactive and HTR1A agonist inactive.
`c1ccc2c(c1)[nH]c1c(N3CCCC3)ncnc12` gave 5HT1E antag inactive, 5HT1a antag inactive, Jurkat tox 60K 33.1, HTR1E agonist inactive, HEK293 NFkB inh inactive and HTR1A agonist inactive.
Screening Cc1nc2sccn2c1-c1csc(NCc2ccccc2)n1 returned 5HT1E antag inactive, 5HT1a antag inactive, Jurkat tox 60K 67, HTR1E agonist inactive, HEK293 NFkB inh inactive and HTR1A agonist inactive.
For CCOc1ccccc1C1CC(=O)NC2=C1C(=O)CCC2 (configuration not stated) the results were 5HT1E antag inactive, 5HT1a antag inactive, Jurkat tox 60K 64, HTR1E agonist inactive, HEK293 NFkB inh inactive and HTR1A agonist inactive.
For COC(=O)c1cc2oc(C)cc2n1CC(=O)N(C)c1ccccc1 the results were 5HT1E antag inactive, 5HT1a antag inactive, Jurkat tox 60K inactive, HTR1E agonist 11, HEK293 NFkB inh inactive and HTR1A agonist inactive.
For CCOC(=O)C1CCCN(CC(=O)NC2CC2)C1 (configuration not stated) the results were 5HT1E antag inactive, 5HT1a antag inactive, Jurkat tox 60K inactive, HTR1E agonist inactive, HEK293 NFkB inh inactive and HTR1A agonist 22.
For Fc1ccc(N2CCN(C(c3cccs3)c3nnnn3C3CCCC3)CC2)cc1 (configuration not stated) the results were 5HT1E antag inactive, 5HT1a antag inactive, Jurkat tox 60K inactive, HTR1E agonist inactive, HEK293 NFkB inh inactive and HTR1A agonist inactive.
For Cn1c(C(=O)N2CCCC(C(=O)NCc3ccc4c(c3)OCO4)C2)cc2sccc21 (configuration not stated) the results were 5HT1E antag inactive, 5HT1a antag inactive, Jurkat tox 60K inactive, HTR1E agonist inactive, HEK293 NFkB inh inactive and HTR1A agonist inactive.
